In ChEMBL document CHEMBL4673227, “Development of Gleevec Analogues for Reducing Production of β-Amyloid Peptides through Shifting β-Cleavage of Amyloid Precursor Proteins” (J Med Chem, 2019):
The source made the active and inactive calls. The calls are words filed in the database; no cut-off is given here.

Key:
N2a695 [1] = assay: Inhibition of beta secretase in mouse N2a695 cells assessed as reduction in A-beta 42 levels at 10 uM incubated for 5 hrs by ELISA; assay type: cell-based
Outline: (§1)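 Mouse N2a695 cells (N2a overexpressing human APP695), grown in Opti-MEM/DMEM with 5% FBS and geneticin at 37 °C, 5% CO₂. Cells seeded overnight in 6-well plates, >95% confluent, then given fresh medium with compounds (2.5–10 μM, diluted from DMSO stocks) for 5 h. Secreted Aβ40/Aβ42 measured by ELISA or MSD ELISA against DMSO control; 2–3 experiments averaged.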

N2a695 [2] = assay: Inhibition of beta secretase in mouse N2a695 cells assessed as reduction in A-beta 42 levels at 5 uM treated 1 hr after BACE IV treatment and further incubated for 5 hrs by ELISA; assay type: cell-based
Outline: (§2)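 N2a695 cells pretreated with BACE IV for 1 h, then treated with compound plus BACE IV for 5 h. Secreted Aβ40 and Aβ42 measured by ELISA.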

N2a695 [3] = assay: Inhibition of beta secretase in mouse N2a695 cells assessed as reduction in A-beta 40 levels at 5 uM treated 1 hr after BACE IV treatment and further incubated for 5 hrs by ELISA; assay type: cell-based; outline: as §2
Mus musculus [4] = assay: Inhibition of FA-soluble A-beta-40 levels in 2xTg AD mouse model at 100 mg/kg, po BID for 4 days and once daily on day 5 by ELISA; assay type: functional, organism-based; settings: time 5.0 day
Outline: (§3)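 2xTg AD females (APP Swedish/PS1ΔE9), 5 months old, n = 7 per group. 2a-mesylate 20 mg/mL in water with 0.1% methylcellulose, 100 mg/kg by gavage, or vehicle, twice daily 8 h apart for 4 days, then once on day 5. Euthanized 4 h after last dose. Left hemisphere homogenized in 1% Triton X-100 TBS (pH 7.4), then insoluble Aβ extracted with 70% formic acid and measured by ELISA.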

N2a695 [5] = assay: Inhibition of beta secretase in mouse N2a695 cells assessed as reduction in A-beta 42 levels at 5 to 10 uM incubated for 5 hrs by ELISA; assay type: cell-based; settings: dose 5-10 µM; outline: as §1
Mus musculus [6] = assay: Inhibition of FA-soluble A-beta-42 levels in 2xTg AD mouse model at 100 mg/kg, po BID for 4 days and once daily on day 5 by ELISA; assay type: functional, organism-based; outline: as §3
N2a695 [7] = assay: Inhibition of beta secretase in mouse N2a695 cells assessed as reduction in A-beta 40 levels at 5 to 10 uM incubated for 5 hrs by ELISA; assay type: cell-based; settings: dose 5-10 µM; outline: as §1
N2a [8] = assay: Inhibition of gamma secretase in mouse N2a cells expressing APP-C99 assessed as reduction of A-beta40 levels at 10 uM incubated for 5 hrs by MSD-ELISA relative to control; assay type: cell-based
Outline: (§4)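 N2a cells transfected with plasmids for full-length APP695 or APP-C99. After 48 h, fresh medium with compounds (10 μM) added for 5 h. Supernatant Aβ40, Aβ42, sAPPα and sAPPβ measured by MSD ELISA against DMSO; BACE IV (2 μM) and DAPT (1 μM) run alongside.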

[9] = Inhibition of beta secretase in mouse N2a695 cells assessed as reduction in A-beta 40 levels incubated for 5 hrs by ELISA; assay type: cell-based; settings: N2a695, 5 h; outline: as §1
N2a [10] = assay: Inhibition of gamma secretase in mouse N2a cells expressing APP-C99 assessed as reduction of A-beta42 levels at 10 uM incubated for 5 hrs by MSD-ELISA relative to control; assay type: cell-based; outline: as §4
[11] = Toxicity in mouse N2a695 cells assessed as reduction in cell viability at 5 to 10 uM incubated for 5 hrs; assay type: cell-based; settings: n2a695, 5 h, dose 5-10 µM
Outline: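 N2a cells exposed to compounds at 10 μM for 5 h alongside the Aβ assay. Cell viability/density compared with DMSO control.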

[12] = Drug level in C57BL/6J mouse brain at 150 mg/kg, ip measured after 4 hrs by LC-MS/MS analysis; assay type: ADME, organism-based; settings: read-out: Drug uptake
Outline: (§5)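 Mesylate salts in water ([…], 125 μL) given i.p. at 50 or 150 mg/kg to 8-week-old male C57BL/6J mice. Brain and plasma harvested 4 h post-dose and snap-frozen. Brain homogenized and extracted twice with ethanol, plasma extracted with acetonitrile, both with internal standard. Drug quantified by LC-MS/MS; n = 3 or 4.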

[13] = Drug level in C57BL/6J mouse plasma at 150 mg/kg, ip measured after 4 hrs by LC-MS/MS analysis; assay type: ADME, organism-based; outline: as §5
[14] = Inhibition of beta secretase in mouse N2a695 cells assessed as reduction in A-beta 42 levels incubated for 5 hrs by ELISA; assay type: cell-based; settings: N2a695, 5 h; outline: as §1
[15] = Drug level in C57BL/6J mouse plasma at 50 mg/kg, ip measured after 4 hrs by LC-MS/MS analysis; assay type: ADME, organism-based; outline: as §5
[16] = Drug level in C57BL/6J mouse brain at 50 mg/kg, ip measured after 4 hrs by LC-MS/MS analysis; assay type: ADME, organism-based; settings: read-out: Drug uptake; outline: as §5
N2a [17] = assay: Inhibition of beta secretase in mouse N2a cells expressing FL APP695 assessed as reduction of A-beta levels at 2 uM incubated for 5 hrs by MSD-ELISA
N2a [18] = assay: Inhibition of gamma secretase in mouse N2a cells expressing FL APP695 assessed as reduction of A-beta levels at 1 uM incubated for 5 hrs by MSD-ELISA; assay type: cell-based
[19] = Toxicity in mouse up to 150 mg/kg, po QD for 5 days; assay type: organism-based; settings: in vivo, 120 h, time 5 day
Outline: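 Wild-type mice given the compound by oral gavage, increasing amounts up to 150 mg/kg once daily for 5 days. Animals observed for signs of toxicity.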

[20] = Stability in human liver microsomes assessed as parent compound remaining level at 10 uM after 1 hrs by HPLC-MS/MS analysis; assay type: ADME, Microsome; settings: read-out: Stabilty
[21] = Stability in human liver microsomes assessed as parent compound remaining level at 1 uM after 0.5 hrs by HPLC-MS/MS analysis; assay type: ADME, Microsome; settings: read-out: Stabilty
[22] = Stability in mouse liver microsomes assessed as parent compound remaining level at 1 uM after 0.5 hrs by HPLC-MS/MS analysis; assay type: ADME, Microsome; settings: read-out: Stabilty
[23] = Stability in mouse liver microsomes assessed as parent compound remaining level at 1 uM after 1 hrs by HPLC-MS/MS analysis; assay type: ADME, Microsome; settings: read-out: Stabilty
[24] = Stability in human liver microsomes assessed as parent compound remaining level at 1 uM after 1 hrs by HPLC-MS/MS analysis; assay type: ADME, Microsome; settings: read-out: Stabilty
[25] = Stability in mouse liver microsomes assessed as parent compound remaining level at 10 uM after 0.5 hrs by HPLC-MS/MS analysis; assay type: ADME, Microsome; settings: read-out: Stabilty
[26] = Stability in mouse liver microsomes assessed as parent compound remaining level at 10 uM after 1 hrs by HPLC-MS/MS analysis; assay type: ADME, Microsome; settings: read-out: Stabilty
[27] = Stability in human liver microsomes assessed as parent compound remaining level at 10 uM after 0.5 hrs by HPLC-MS/MS analysis; assay type: ADME, Microsome; settings: read-out: Stabilty
[28] = Drug level in plasma of wild-type mouse at 50 mg/kg, po after 24 hrs by LC-MS/MS analysis; settings: in vivo
[29] = Drug level in plasma of wild-type mouse at 50 mg/kg, po after 12 hrs by LC-MS/MS analysis; settings: in vivo
[30] = Drug level in brain of wild-type mouse at 50 mg/kg, po after 12 hrs by LC-MS/MS analysis; settings: in vivo
[31] = Drug level in brain of wild-type mouse at 50 mg/kg, po after 6 hrs by LC-MS/MS analysis; settings: in vivo

| IC50 [9] | IC50 [14] | concentration at 4 h [15] | concentration at 4 h [16] | Compound | inhibition (N2a695 [5]) | inhibition (N2a695 [7]) | Activity [11] | also measured |
| --- | --- | --- | --- | --- | --- | --- | --- | --- |
| – | – | – | – | CNCCc1ccc(C(=O)Nc2ccc(C)c(Nc3nccc(-c4cccnc4)n3)c2)cc1 | – | – | – | inhibition (N2a695 [1]): Active |
| – | – | – | – | Cc1ccc(NC(=O)c2ccc(CCN(C)C)cc2)cc1Nc1nccc(-c2cccnc2)n1 [listing 1 of 2 here] | Active | Active | – | inhibition (N2a695 [2]): Active; inhibition (N2a695 [3]): Active; inhibition (Mus musculus [4]): Active; inhibition (Mus musculus [6]): Active |
| > 5 µM | > 5 µM | – | – | Cc1ccc(NC(=O)c2ccc(CCN(C)C)cc2C(F)(F)F)cc1Nc1nccc(-c2cccnc2)n1 | Active | Active | Non-Toxic | inhibition (N2a [8]): 25%; inhibition (N2a [10]): 25%; concentration at 4 h [12]: 60 ng/g; concentration at 4 h [13]: 11.6 µM |
| > 5 µM | > 5 µM | 2.3 µM | 39 ng/g | Cc1ccc(NC(=O)c2ccc(C3CCCN(C)C3)cc2)cc1Nc1nccc(-c2cccnc2)n1 (configuration not stated) | Active | Active | Non-Toxic | – |
| – | – | – | – | C[C@H](NC(=O)Cc1cc(F)cc(F)c1)C(=O)N[C@H](C(=O)OC(C)(C)C)c1ccccc1 | – | – | – | inhibition (N2a [17]): Active; inhibition (N2a [18]): Active |
| > 5 µM | > 5 µM | 1 µM | 21 ng/g | Cc1ccc(NC(=O)c2ccc(N3CCN(C)CC3)cc2)cc1Nc1nccc(-c2cccnc2)n1 | Active | Active | Non-Toxic | – |
| > 5 µM | > 5 µM | 2.5 µM | 27 ng/g | Cc1ccc(NC(=O)c2ccc(CCN(C)C)cc2)cc1Nc1nccc(-c2cccnc2)n1 [listing 2 of 2 here] | – | – | Non-Toxic | Activity [19]: Non-Toxic; remaining at 1 h, 10 µM [20]: 56.5%; remaining at 0.5 h, 1 µM [21]: 61.9%; remaining at 0.5 h, 1 µM [22]: 7.9%; remaining at 1 h, 1 µM [23]: 1.3%; remaining at 1 h, 1 µM [24]: 29.2%; remaining at 0.5 h, 10 µM [25]: 15.1%; remaining at 1 h, 10 µM [26]: 2.3%; remaining at 0.5 h, 10 µM [27]: 77.1% |
| – | – | 0.1 µM | < 1 ng/g | CS(=O)(=O)O.Cc1ccc(NC(=O)c2ccc(CN3CCN(C)CC3)cc2)cc1Nc1nccc(-c2cccnc2)n1 [IMATINIB MESYLATE] | – | – | – | remaining at 1 h, 10 µM [20]: 66.4%; remaining at 0.5 h, 1 µM [21]: 40.4%; remaining at 0.5 h, 1 µM [22]: 7.3%; remaining at 1 h, 1 µM [23]: 1.7%; remaining at 1 h, 1 µM [24]: 15.9%; remaining at 0.5 h, 10 µM [25]: 22.5%; remaining at 1 h, 10 µM [26]: 5.1%; remaining at 0.5 h, 10 µM [27]: 95.4% |
| > 5 µM | > 5 µM | – | 127 ng/g | Cc1ccc(NC(=O)c2ccc(C3CCN(C)CC3)cc2)cc1Nc1nccc(-c2cccnc2)n1 | Active | Active | Non-Toxic | – |
| – | – | – | – | Cc1ccc(NC(=O)c2ccc(CCN)cc2)cc1Nc1nccc(-c2cccnc2)n1 | – | – | – | inhibition (N2a695 [1]): Active |
| – | – | – | – | CS(=O)(=O)O.Cc1ccc(NC(=O)c2ccc(CCN(C)C)cc2)cc1Nc1nccc(-c2cccnc2)n1 | – | – | – | Drug uptake [28]: Not Active; Drug uptake [29]: Active; Drug uptake [30]: Not Active; Drug uptake [31]: Active |
